Legend:
Adenosine receptor A3 = biological target: T1, Adenosine receptor A3 (Homo sapiens, UniProt P0DMS8); assay: Displacement of [3H]PSB-11 from human adenosine A3 receptor expressed in CHO cells; type: cell-based
T1 sequence (P0DMS8 whole entry): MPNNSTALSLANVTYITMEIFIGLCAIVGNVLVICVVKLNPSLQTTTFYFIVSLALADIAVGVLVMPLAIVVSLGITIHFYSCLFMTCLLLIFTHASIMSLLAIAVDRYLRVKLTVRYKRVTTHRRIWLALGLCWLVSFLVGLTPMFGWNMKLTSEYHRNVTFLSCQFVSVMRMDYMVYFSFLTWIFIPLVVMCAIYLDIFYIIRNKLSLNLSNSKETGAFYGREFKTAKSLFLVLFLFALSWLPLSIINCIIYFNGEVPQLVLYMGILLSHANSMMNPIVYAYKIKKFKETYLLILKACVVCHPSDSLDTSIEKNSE

[1] = biological target: T2, Adenosine receptor A1 (Rattus norvegicus) (UniProt P25099); assay: Displacement of [3H]CCPA from adenosine A1 receptor in rat brain cortex relative to control; type: tissue-based; parameters: concentration or dose not given beside the values; conditions: concentration not given here
T2 sequence (whole entry): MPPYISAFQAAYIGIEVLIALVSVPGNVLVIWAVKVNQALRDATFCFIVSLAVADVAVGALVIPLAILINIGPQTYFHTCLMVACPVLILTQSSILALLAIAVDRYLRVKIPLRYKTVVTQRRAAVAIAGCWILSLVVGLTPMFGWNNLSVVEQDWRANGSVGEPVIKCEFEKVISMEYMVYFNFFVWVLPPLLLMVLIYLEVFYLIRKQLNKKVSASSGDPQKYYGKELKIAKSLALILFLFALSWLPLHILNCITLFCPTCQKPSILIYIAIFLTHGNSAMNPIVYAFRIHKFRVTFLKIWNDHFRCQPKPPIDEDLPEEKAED
Outline: (§1)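 Radioligand binding to rat A1 receptors in rat brain cortical membrane preparations. Values are given as Ki, or as % inhibition of radioligand binding at the indicated concentration.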

[2] = biological target: T3, Amine oxidase [flavin-containing] A (Homo sapiens, UniProt P21397); assay: Inhibition of human MAO-A
T3 sequence (P21397 whole entry): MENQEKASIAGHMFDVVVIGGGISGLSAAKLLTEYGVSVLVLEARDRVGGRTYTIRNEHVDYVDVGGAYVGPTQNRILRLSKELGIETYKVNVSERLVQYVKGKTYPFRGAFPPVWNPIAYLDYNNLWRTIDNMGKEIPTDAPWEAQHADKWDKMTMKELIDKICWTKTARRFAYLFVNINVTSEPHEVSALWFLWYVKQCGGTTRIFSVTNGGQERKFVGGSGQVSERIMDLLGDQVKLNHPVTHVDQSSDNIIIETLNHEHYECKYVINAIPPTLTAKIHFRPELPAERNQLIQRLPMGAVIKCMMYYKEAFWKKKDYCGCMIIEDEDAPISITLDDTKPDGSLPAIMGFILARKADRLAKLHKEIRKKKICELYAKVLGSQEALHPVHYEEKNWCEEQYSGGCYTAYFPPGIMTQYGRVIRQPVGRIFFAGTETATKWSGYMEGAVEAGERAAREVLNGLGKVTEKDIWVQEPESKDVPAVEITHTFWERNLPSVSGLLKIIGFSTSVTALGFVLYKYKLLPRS
Outline: (§2)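 Human MAO-A and MAO-B inhibition, screened first at a test concentration of 10 µM.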

Adenosine receptor A1 [3] = biological target: T4, Adenosine receptor A1 (Rattus norvegicus, UniProt P25099); assay: Displacement of [3H]CCPA from adenosine A1 receptor in rat brain cortex; type: tissue-based; outline: as §1
T4 sequence (P25099 whole entry): T2 sequence (whole entry)

[4] = biological target: T5, MAO-B (amine oxidase [flavin-containing] B) (Homo sapiens, UniProt P27338); assay: Inhibition of human MAO-B at 10 uM relative to control; outline: as §2
T5 sequence (P27338 whole entry): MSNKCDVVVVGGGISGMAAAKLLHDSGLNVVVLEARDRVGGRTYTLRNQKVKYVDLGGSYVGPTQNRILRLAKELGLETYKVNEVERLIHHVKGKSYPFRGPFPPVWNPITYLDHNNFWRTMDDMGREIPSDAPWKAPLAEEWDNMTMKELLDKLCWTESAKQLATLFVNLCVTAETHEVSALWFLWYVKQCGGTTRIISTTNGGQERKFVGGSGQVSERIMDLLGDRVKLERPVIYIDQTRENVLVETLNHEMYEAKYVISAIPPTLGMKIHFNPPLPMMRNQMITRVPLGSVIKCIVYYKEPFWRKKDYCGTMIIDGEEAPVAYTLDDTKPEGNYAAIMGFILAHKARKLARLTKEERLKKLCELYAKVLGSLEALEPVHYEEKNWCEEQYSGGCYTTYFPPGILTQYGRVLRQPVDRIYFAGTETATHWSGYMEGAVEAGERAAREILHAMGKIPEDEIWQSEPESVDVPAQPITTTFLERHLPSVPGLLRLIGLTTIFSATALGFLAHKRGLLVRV

[5] = biological target: T6, Adenosine receptor A2b (Homo sapiens) (UniProt P29275); assay: Displacement of [3H]PSB-603 from human adenosine A2B receptor relative to control; parameters: concentration or dose not given beside the values; conditions: concentration not given here
T6 sequence (whole entry): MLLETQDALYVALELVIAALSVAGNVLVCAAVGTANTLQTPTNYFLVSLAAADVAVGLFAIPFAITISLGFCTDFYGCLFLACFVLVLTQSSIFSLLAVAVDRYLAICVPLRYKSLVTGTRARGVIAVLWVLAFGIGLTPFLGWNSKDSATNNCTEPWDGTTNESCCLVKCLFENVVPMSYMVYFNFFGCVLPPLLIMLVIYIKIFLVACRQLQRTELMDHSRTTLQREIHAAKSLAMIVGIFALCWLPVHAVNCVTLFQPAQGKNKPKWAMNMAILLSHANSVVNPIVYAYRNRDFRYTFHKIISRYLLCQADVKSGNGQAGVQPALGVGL

[6] = biological target: T7, Amine oxidase [flavin-containing] B (Homo sapiens, UniProt P27338); assay: Inhibition of human MAO-B
T7 sequence (P27338 whole entry): T5 sequence (P27338 whole entry)

Adenosine receptor A2a [7] = biological target: Adenosine receptor A2a (Rattus norvegicus, UniProt P30543); assay: Displacement of [3H]MSX-2 from adenosine A2A receptor in rat brain striatum; type: tissue-based
Chain of Adenosine receptor A2a (Rattus norvegicus, UniProt P30543) (P30543 whole entry): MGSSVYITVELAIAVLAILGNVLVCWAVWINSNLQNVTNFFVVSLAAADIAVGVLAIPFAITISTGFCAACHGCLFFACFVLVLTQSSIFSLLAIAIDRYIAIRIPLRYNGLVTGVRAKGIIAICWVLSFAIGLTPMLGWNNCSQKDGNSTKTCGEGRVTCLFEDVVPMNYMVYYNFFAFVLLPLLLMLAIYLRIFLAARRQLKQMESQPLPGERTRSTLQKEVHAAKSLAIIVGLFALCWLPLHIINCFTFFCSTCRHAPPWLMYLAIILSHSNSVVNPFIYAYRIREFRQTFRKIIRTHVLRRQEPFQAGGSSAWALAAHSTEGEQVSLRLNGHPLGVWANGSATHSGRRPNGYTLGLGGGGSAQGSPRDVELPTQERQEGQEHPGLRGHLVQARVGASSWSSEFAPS

[8] = biological target: T8, MAO-A (amine oxidase [flavin-containing] A) (Homo sapiens, UniProt P21397); assay: Inhibition of human MAO-A at 10 uM relative to control; outline: as §2
T8 sequence (P21397 whole entry): T3 sequence (P21397 whole entry)

[9] = biological target: T9, Adenosine receptor A3 (Homo sapiens) (UniProt P0DMS8); assay: Displacement of [3H]PSB-11 from human adenosine A3 receptor expressed in CHO cells relative to control; type: cell-based; parameters: concentration or dose not given beside the values; conditions: concentration not given here
T9 sequence (whole entry): T1 sequence (P0DMS8 whole entry)

Adenosine receptor A2b = biological target: T10, Adenosine receptor A2b (Homo sapiens, UniProt P29275); assay: Displacement of [3H]PSB-603 from human adenosine A2B receptor
T10 sequence (P29275 whole entry): T6 sequence (whole entry)

Adenosine receptor A2a [10] = biological target: Adenosine receptor A2a (Homo sapiens, UniProt P29274); assay: Displacement of [3H]MSX-2 from human adenosine A2A receptor expressed in CHO cells; type: cell-based
Chain of Adenosine receptor A2a (Homo sapiens, UniProt P29274) (P29274 whole entry): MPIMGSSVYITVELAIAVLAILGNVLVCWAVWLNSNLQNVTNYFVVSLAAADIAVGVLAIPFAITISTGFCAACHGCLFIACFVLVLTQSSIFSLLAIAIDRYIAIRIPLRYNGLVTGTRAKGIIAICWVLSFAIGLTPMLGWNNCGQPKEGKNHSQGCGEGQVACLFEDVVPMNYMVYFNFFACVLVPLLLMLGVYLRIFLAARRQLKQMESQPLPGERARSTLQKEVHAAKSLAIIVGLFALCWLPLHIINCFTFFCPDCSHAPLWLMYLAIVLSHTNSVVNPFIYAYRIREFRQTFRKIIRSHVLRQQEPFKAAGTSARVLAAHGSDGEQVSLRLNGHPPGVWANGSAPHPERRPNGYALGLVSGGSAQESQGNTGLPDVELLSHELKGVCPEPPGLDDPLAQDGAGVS
Outline: (§3)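 Radioligand binding to human receptors recombinantly expressed in Chinese hamster ovary (CHO) cells. Results are Ki, or % inhibition of radioligand binding at the indicated concentration.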

Adenosine receptor A1 [11] = biological target: T11, Adenosine receptor A1 (Homo sapiens, UniProt P30542); assay: Displacement of [3H]CCPA from human adenosine A1 receptor expressed in CHO cells; type: cell-based; outline: as §3
T11 sequence (P30542 whole entry): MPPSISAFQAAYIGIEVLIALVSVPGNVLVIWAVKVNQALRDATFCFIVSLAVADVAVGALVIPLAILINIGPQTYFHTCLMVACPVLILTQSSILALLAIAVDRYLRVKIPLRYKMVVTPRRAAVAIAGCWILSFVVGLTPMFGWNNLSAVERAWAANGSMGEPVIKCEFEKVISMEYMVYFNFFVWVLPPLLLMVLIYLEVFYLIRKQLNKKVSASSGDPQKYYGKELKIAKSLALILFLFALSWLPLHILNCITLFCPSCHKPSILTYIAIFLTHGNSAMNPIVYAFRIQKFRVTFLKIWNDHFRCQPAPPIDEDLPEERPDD

| Compound | Ki (Adenosine receptor A3) | inhibition [1] | IC50 [2] | Ki (Adenosine receptor A1 [3]) | inhibition at 10 µM [4] | inhibition [5] | IC50 [6] | Ki (Adenosine receptor A2a [7]) | inhibition at 10 µM [8] | inhibition [9] | Ki (Adenosine receptor A2b) | Ki (Adenosine receptor A2a [10]) | Ki (Adenosine receptor A1 [11]) |
| --- | --- | --- | --- | --- | --- | --- | --- | --- | --- | --- | --- | --- | --- |
| CCn1c(=O)c2c(nc3n2CCCN3c2ccc(O)cc2)n(CC)c1=O | > 10000 nM | 30% | > 10000 nM | > 10000 nM | 56% | 22% | 10000 nM | 10900 nM | 11% | 29% | > 1000 nM |  |  |
| C#CCn1c(=O)c2c(nc3n2CCCN3CC2CCCO2)n(C)c1=O (stereo not drawn) | > 10000 nM |  |  | 169 nM | 30% | 6% | > 10000 nM | 1430 nM |  | 9% | > 1000 nM | 1110 nM | 1150 nM |
| Cn1c(=O)c2c(nc3n2CCCN3c2ccc(Cl)c(Cl)c2)n(C)c1=O | > 1000 nM | 28% | > 10000 nM | > 10000 nM | 50% | 3% | 10000 nM | 4700 nM | 12% | 12% | > 1000 nM |  |  |
| Cn1c(=O)c2c(nc3n2CCCN3CCc2ccc(Cl)c(Cl)c2)n(C)c1=O | > 10000 nM |  | > 10000 nM | 7240 nM |  | 10% | 86.9 nM | 780 nM | -2% | 23% | > 1000 nM | 5250 nM |  |
| C#CCn1c(=O)c2c(nc3n2CCCN3Cc2ccccc2OC)n(C)c1=O | 4410 nM |  | > 10000 nM | 1060 nM |  | 16% | 1800 nM | 641 nM | 4% |  | > 1000 nM | 417 nM | 605 nM |
| C#CCn1c(=O)c2c(nc3n2CCCN3Cc2ccccc2)n(C)c1=O | > 10000 nM |  | > 10000 nM | 135 nM |  |  | 3760 nM | 533 nM | 5% | 34% | 3520 nM | 253 nM | 249 nM |
| Cn1c(=O)c2c(nc3n2CCCN3CCc2ccc(Cl)cc2)n(C)c1=O | > 10000 nM |  | > 10000 nM | 3030 nM |  | 8% | 624 nM | 515 nM | 4% | 38% | > 1000 nM | 5610 nM |  |
| Cn1c(=O)c2c(nc3n2CCCN3CC(=O)N2CCN(Cc3ccccc3)CC2)n(C)c1=O | > 300 nM | 0% | > 10000 nM | > 1500 nM | 55% | -7% | 10000 nM | 14000 nM | 4% | 23% | > 300 nM |  |  |

Source: ChEMBL document CHEMBL3091303, “1,3-Dialkyl-substituted tetrahydropyrimido[1,2-f]purine-2,4-diones as multiple target drugs for the potential treatment of neurodegenerative diseases” (Bioorg Med Chem, 2013)
